# Columns and labels:
# Vero = assay: Cytotoxicity against African green monkey Vero cells measured after 72 hrs by MTT assay; assay type: cell-based; settings: Chlorocebus sabaeus
# Procedure, shortened: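 Log-phase Vero cells (0.8 × 10^4/well) in RPMI-1640 + 10% heat-inactivated FBS at 37 °C, 5% CO2 were exposed 72 h to serial dilutions (10.0–200.0 µM; stocks in DMSO). MTT was then added for 4 h and absorbance read. Quadruplicates, three experiments; IC50 by nonlinear regression.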
# Trypanosoma cruzi [1] = assay: Antitrypanosomal activity against Trypanosoma cruzi TINF/CH/1956/Tulahuen;DTU 6 epimastigotes measured after 72 hrs by Neubauer hemocytometer; assay type: functional, organism-based; settings: TINF/CH/1956/Tulahuen;DTU 6, 72 h
# Trypanosoma cruzi [2] = assay: Antitrypanosomal activity against Trypanosoma cruzi MHOM/Pe/2011/Arequipa;DTU 5 epimastigotes measured after 72 hrs by Neubauer hemocytometer; assay type: functional, organism-based; settings: MHOM/Pe/2011/Arequipa;DTU 5, 72 h
# Trypanosoma cruzi [3] = assay: Antitrypanosomal activity against Trypanosoma cruzi IRHOD/CO/2008/SN3;DTU 1 epimastigotes measured after 72 hrs by Neubauer hemocytometer; assay type: functional, organism-based; settings: IRHOD/CO/2008/SN3;DTU 1, 72 h
# [4] = Selectivity index, ratio of IC50 for African green monkey Vero cells to IC50 for Trypanosoma cruzi MHOM/Pe/2011/Arequipa;DTU 5; assay type: toxicity; settings: read-out: Selectivity Index
# Procedure, shortened: (§1)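 SI = Vero IC50 / epimastigote IC50. Vero cells were grown in RPMI-1640 with 10% FBS, seeded at 0.8 × 10^4 cells/well, exposed to 10.0–200.0 µM for 72 h, then given MTT for 4 h. Epimastigotes were grown in MTL with 10% FBS at 28 °C, 5 × 10^5/mL, exposed to 6.3–50 µM for 48 h, then resazurin for 24 h (570/600 nm). IC50s came from nonlinear regression.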
# [5] = Selectivity index, ratio of IC50 for African green monkey Vero cells to IC50 for Trypanosoma cruzi IRHOD/CO/2008/SN3;DTU 1; assay type: toxicity; settings: read-out: Selectivity Index; procedure, shortened: as §1
# [6] = Selectivity index, ratio of IC50 for African green monkey Vero cells to IC50 for Trypanosoma cruzi TINF/CH/1956/Tulahuen;DTU 6; assay type: toxicity; settings: read-out: Selectivity Index; procedure, shortened: as §1
# Trypanosoma cruzi [7] = assay: Antitrypanosomal activity against Trypanosoma cruzi MHOM/Pe/2011/Arequipa;DTU 5 amastigote forms measured after 72 hrs by Giemsa staining based assay; assay type: functional, organism-based; settings: MHOM/Pe/2011/Arequipa;DTU 5, 72 h
# Procedure, shortened: (§2)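 Vero cells (1 × 10^4/well, on coverslips) left to adhere 24 h at 37 °C, 5% CO2, then infected with trypomastigotes at MOI 10:1 for 24 h. Free parasites were removed by three PBS washes. Compounds at 3.1, 6.25, 12.5, 25 and 50 µM were incubated 72 h, and amastigotes were counted after Giemsa staining. Triplicates, two separate experiments; IC50 by nonlinear regression.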
# Trypanosoma cruzi [8] = assay: Antitrypanosomal activity against bloodstream trypomastigote stage of Trypanosoma cruzi MHOM/Pe/2011/Arequipa; DTU 5 isolated from parasite infected BALB/c Albino mouse cardiac cells after 24 hrs by Neubauer chamber based cell counting method; assay type: functional, organism-based; settings: DTU 5, 24 h
# Procedure, shortened: (§3)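 Bloodstream trypomastigotes were taken by cardiac puncture from infected BALB/c mice and diluted in RPMI + 10% heat-inactivated FBS. At 2 × 10^6/mL they were exposed to 3.1–50.0 µM (lower where needed) for 24 h at 37 °C, 5% CO2, and counted in a Neubauer chamber. Triplicates, at least three experiments; IC50 by nonlinear regression.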
# Trypanosoma cruzi [9] = assay: Antitrypanosomal activity against Trypanosoma cruzi IRHOD/CO/2008/SN3;DTU 1 amastigote forms measured after 72 hrs by Giemsa staining based assay; assay type: functional, organism-based; settings: IRHOD/CO/2008/SN3;DTU 1, 72 h; procedure, shortened: as §2
# Trypanosoma cruzi [10] = assay: Antitrypanosomal activity against bloodstream trypomastigote stage of Trypanosoma cruzi IRHOD/CO/2008/SN3;DTU 1 isolated from parasite infected BALB/c Albino mouse cardiac cells after 24 hrs by Neubauer chamber based cell counting method; assay type: functional, organism-based; settings: IRHOD/CO/2008/SN3;DTU 1, 24 h; procedure, shortened: as §3
# Trypanosoma cruzi [11] = assay: Antitrypanosomal activity against Trypanosoma cruzi TINF/CH/1956/Tulahuen;DTU 6 amastigote forms measured after 72 hrs by Giemsa staining based assay; assay type: functional, organism-based; settings: TINF/CH/1956/Tulahuen;DTU 6, 72 h; procedure, shortened: as §2
# Trypanosoma cruzi [12] = assay: Trypanocidal activity against Trypanosoma cruzi trypomastigote form infected in African green monkey Vero cells assessed as ratio of infected cells at 50 uM measured after 72 hrs by Giemsa staining based assay relative to control; assay type: functional
# Procedure, shortened: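 Vero cells (1 × 10^4/well, on coverslips) were infected with trypomastigotes at MOI 10:1 for 24 h and washed three times with PBS. They were treated at 3.1, 6.25, 12.5, 25 and 50 µM for 72 h at 37 °C in 5% CO2. Infected cells were counted after Giemsa staining. Triplicates, two separate determinations.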
# [13] = Selectivity index, ratio of IC50 for African green monkey Vero cells to IC50 for Trypanosoma cruzi MHOM/Pe/2011/Arequipa; DTU 5 amastigote forms; assay type: toxicity; settings: read-out: Selectivity Index
# Procedure, shortened: (§4)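 Vero cells (1 × 10^4/well) were infected with trypomastigotes at MOI 10:1 for 24 h and washed with PBS. They were then exposed to 3.1–50 µM for 72 h at 37 °C in 5% CO2, and amastigotes were counted after Giemsa staining. Triplicates in two determinations; nonlinear regression.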
# [14] = Selectivity index, ratio of IC50 for African green monkey Vero cells to IC50 for Trypanosoma cruzi MHOM/Pe/2011/Arequipa; DTU 5 trypomastigote forms; assay type: toxicity; settings: read-out: Selectivity Index
# Procedure, shortened: (§5)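 Bloodstream trypomastigotes were taken from BALB/c mice by cardiac puncture and diluted in RPMI with 10% FBS at 2 × 10^6/mL. They were incubated with 3.1–50.0 µM for 24 h at 37 °C in 5% CO2 and counted in a Neubauer chamber. Triplicate, at least three experiments; nonlinear regression.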
# [15] = Selectivity index, ratio of IC50 for African green monkey Vero cells to IC50 for Trypanosoma cruzi IRHOD/CO/2008/SN3;DTU 1 amastigote forms; assay type: toxicity; settings: read-out: Selectivity Index; procedure, shortened: as §4
# [16] = Selectivity index, ratio of IC50 for African green monkey Vero cells to IC50 for Trypanosoma cruzi IRHOD/CO/2008/SN3;DTU 1 trypomastigote forms; assay type: toxicity; settings: read-out: Selectivity Index; procedure, shortened: as §5
# [17] = Selectivity index, ratio of IC50 for African green monkey Vero cells to IC50 for Trypanosoma cruzi TINF/CH/1956/Tulahuen;DTU 6 amastigote forms; assay type: toxicity; settings: read-out: Selectivity Index; procedure, shortened: as §4
# [18] = Selectivity index, ratio of IC50 for African green monkey Vero cells to IC50 for Trypanosoma cruzi TINF/CH/1956/Tulahuen;DTU 6 trypomastigote forms; assay type: toxicity; settings: read-out: Selectivity Index; procedure, shortened: as §5
# Trypanosoma cruzi [19] = assay: Trypanocidal activity against Trypanosoma cruzi trypomastigote form infected in African green monkey Vero cells measured after 48 hrs by resazurin dye based assay; assay type: functional, organism-based
# Trypanosoma cruzi [20] = assay: Trypanocidal activity against Trypanosoma cruzi TINF/CH/1956/Tulahuen;DTU 6 trypomastigote forms infected in BALB/c albino mouse measured after 24 hrs by Neubauer chamber method; settings: TINF/CH/1956/Tulahuen;DTU 6, 24 h
Compound,IC50 (Vero),IC50 (Trypanosoma cruzi [1]),IC50 (Trypanosoma cruzi [2]),IC50 (Trypanosoma cruzi [3]),selectivity ratio [4],selectivity ratio [5],selectivity ratio [6],IC50 (Trypanosoma cruzi [7]),IC50 (Trypanosoma cruzi [8]),IC50 (Trypanosoma cruzi [9]),IC50 (Trypanosoma cruzi [10]),IC50 (Trypanosoma cruzi [11]),Ratio (Trypanosoma cruzi [12]),selectivity ratio [13],selectivity ratio [14],selectivity ratio [15],selectivity ratio [16],selectivity ratio [17],selectivity ratio [18],IC50 (Trypanosoma cruzi [19]),other results
COc1ccc(C(=O)CCNc2ccc(F)cc2)cc1,133 µM,14.4 µM,14.8 µM,25.4 µM,9,5.2,9.3,4.7 µM,2.1 µM,5.4 µM,3.4 µM,6.7 µM,10%,27.6,64.8,24.7,39.4,20.1,48.8,7.1 µM,IC50 (Trypanosoma cruzi [20]): 2.7 µM
COc1ccc(C(=O)CCNc2ccc(C(F)(F)F)cc2)cc1,32.6 µM,24.6 µM,17.8 µM,76.1 µM,1.8,0.4,1.3,–,–,–,–,–,–,–,–,–,–,–,–,–,–
COc1ccc(C(=O)CCNCCc2ccc(C(F)(F)F)cc2)cc1,91.1 µM,13.2 µM,59.7 µM,13.2 µM,1.5,6.9,6.9,9.1 µM,3.6 µM,4.5 µM,5.5 µM,3.3 µM,17%,10,25,20.2,16.7,27.7,26.1,13.9 µM,IC50 (Trypanosoma cruzi [20]): 3.5 µM
COc1ccc(C(=O)CCNc2ccc(Cl)cc2)cc1,146 µM,16.4 µM,18.7 µM,38.4 µM,7.8,3.8,8.9,7.3 µM,13 µM,6 µM,63 µM,26.3 µM,28%,19.9,11.2,24.1,2.3,5.5,10.2,9 µM,IC50 (Trypanosoma cruzi [20]): 14.2 µM
COc1ccc(C(=O)CCNCCc2ccc(F)cc2)cc1,66.2 µM,20.3 µM,35.6 µM,16.9 µM,1.9,3.9,3.3,–,–,–,–,–,–,–,–,–,–,–,–,–,–
COc1ccc(C(=O)CCNCCc2ccc(Cl)cc2)cc1,53.5 µM,15.2 µM,51.6 µM,14.6 µM,1,3.7,3.5,–,–,–,–,–,–,–,–,–,–,–,–,–,–
O=C(CCN1CCN(c2ccc([N+](=O)[O-])cc2)CC1)c1ccc(O)cc1,34.6 µM,43 µM,24.8 µM,13 µM,1.4,2.7,0.8,–,–,–,–,–,–,–,–,–,–,–,–,–,–
O=C(CCN1CCN(c2ccc(F)cc2)CC1)c1ccc(O)cc1,50 µM,13 µM,24.4 µM,10.1 µM,2.1,5,3.9,–,–,–,–,–,–,–,–,–,–,–,–,–,–
